Laboratory results from ChEMBL document CHEMBL1135505, “Synthesis and pharmacology of benzoxazines as highly selective antagonists at M(4) muscarinic receptors” (J Med Chem, 2002).

Assays:
Assay type in all cases: cell-based
[1] = biological target: T1, Muscarinic acetylcholine receptor M1 (Homo sapiens, UniProt P11229); assay: Inhibition of [3H]NMS binding to human muscarinic acetylcholine receptor M1 in transfected CHO cells.
T1 sequence (P11229 whole entry): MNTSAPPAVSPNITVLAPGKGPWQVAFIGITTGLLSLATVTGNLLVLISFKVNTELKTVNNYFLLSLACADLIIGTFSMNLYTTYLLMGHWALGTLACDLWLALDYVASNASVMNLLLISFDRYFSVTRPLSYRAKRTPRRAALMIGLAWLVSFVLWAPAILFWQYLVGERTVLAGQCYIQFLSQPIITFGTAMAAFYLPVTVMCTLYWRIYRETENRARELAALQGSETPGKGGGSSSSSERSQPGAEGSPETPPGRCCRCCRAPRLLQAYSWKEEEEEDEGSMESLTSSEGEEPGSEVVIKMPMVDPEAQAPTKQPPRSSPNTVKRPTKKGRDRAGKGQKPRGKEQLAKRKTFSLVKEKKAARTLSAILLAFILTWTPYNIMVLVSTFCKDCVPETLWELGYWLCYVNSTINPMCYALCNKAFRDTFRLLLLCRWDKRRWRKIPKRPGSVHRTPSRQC
Method in brief: (§1)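 Membranes from CHO-K1 cells expressing one human muscarinic subtype, harvested at 70-90% confluency. Incubated in 10 mM Na+/K+ PO4 pH 7.4 with 0.1 nM [3H]NMS and test compound for 120 min at 25 °C; atropine defined nonspecific binding. Filtration and scintillation counting. IC50 by logit fit, Ki by Cheng–Prusoff with KD (nM) M1 1.28, M2 0.85, M3 0.94, M4 3.10, M5 0.79. At least three tests, geometric mean.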

[2] = biological target: T2, Muscarinic acetylcholine receptor M2 (Homo sapiens, UniProt P08172); assay: Inhibition of [3H]-NMS binding to human muscarinic acetylcholine receptor M2 in transfected CHO cells.; method in brief: as §1
T2 sequence (P08172 whole entry): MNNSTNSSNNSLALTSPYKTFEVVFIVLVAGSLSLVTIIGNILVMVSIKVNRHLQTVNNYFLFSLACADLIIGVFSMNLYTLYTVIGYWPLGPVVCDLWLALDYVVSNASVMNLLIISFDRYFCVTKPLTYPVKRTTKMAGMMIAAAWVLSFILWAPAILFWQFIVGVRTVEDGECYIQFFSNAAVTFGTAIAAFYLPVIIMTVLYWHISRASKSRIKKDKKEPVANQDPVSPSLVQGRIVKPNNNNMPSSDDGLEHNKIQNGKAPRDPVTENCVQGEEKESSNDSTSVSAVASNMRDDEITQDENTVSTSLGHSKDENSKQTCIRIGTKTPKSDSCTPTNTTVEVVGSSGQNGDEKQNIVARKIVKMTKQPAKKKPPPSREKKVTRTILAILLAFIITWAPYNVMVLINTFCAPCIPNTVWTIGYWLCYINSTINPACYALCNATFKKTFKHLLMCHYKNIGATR

[3] = biological target: T3, Muscarinic acetylcholine receptor M4 (Homo sapiens, UniProt P08173); assay: Inhibition of [3H]NMS binding to human muscarinic acetylcholine receptor M4 in transfected CHO cells.; method in brief: as §1
T3 sequence (P08173 whole entry): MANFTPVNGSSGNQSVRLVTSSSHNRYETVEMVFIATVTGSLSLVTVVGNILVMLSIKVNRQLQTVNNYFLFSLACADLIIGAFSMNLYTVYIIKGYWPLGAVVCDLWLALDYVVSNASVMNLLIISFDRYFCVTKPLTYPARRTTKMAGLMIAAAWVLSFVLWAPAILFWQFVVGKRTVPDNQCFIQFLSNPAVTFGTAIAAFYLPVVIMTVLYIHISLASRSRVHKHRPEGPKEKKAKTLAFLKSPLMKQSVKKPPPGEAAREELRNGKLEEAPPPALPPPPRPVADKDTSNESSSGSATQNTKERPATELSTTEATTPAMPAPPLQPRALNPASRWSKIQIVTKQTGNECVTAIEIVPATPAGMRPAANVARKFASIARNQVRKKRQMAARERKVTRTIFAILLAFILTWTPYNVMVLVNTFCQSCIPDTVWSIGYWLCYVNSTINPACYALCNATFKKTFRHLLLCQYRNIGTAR

[4] = biological target: Muscarinic acetylcholine receptor M3 (Homo sapiens, UniProt P20309); assay: Inhibition of [3H]NMS binding to human muscarinic acetylcholine receptor M3 in transfected CHO cells.; method in brief: as §1
Sequence of Muscarinic acetylcholine receptor M3 (P20309 whole entry): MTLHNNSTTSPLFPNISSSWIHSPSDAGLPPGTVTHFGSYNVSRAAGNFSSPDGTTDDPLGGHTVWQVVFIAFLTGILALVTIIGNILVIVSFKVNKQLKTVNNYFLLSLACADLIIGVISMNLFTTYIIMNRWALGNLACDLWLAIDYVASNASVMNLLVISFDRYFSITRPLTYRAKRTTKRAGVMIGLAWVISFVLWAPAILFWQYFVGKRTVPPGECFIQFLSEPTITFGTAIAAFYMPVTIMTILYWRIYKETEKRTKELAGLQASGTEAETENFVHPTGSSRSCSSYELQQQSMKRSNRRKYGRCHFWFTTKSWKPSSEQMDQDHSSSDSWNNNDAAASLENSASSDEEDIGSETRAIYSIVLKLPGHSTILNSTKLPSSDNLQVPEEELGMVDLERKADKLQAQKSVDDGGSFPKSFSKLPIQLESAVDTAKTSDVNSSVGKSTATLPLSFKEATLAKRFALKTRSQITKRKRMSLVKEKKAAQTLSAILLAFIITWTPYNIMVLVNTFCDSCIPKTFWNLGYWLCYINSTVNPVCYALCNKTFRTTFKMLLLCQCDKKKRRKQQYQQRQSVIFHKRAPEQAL

[5] = biological target: T4, Muscarinic acetylcholine receptor M5 (Homo sapiens, UniProt P08912); assay: Inhibition of [3H]NMS binding to human muscarinic acetylcholine receptor M5 in transfected CHO cells.; method in brief: as §1
T4 sequence (P08912 whole entry): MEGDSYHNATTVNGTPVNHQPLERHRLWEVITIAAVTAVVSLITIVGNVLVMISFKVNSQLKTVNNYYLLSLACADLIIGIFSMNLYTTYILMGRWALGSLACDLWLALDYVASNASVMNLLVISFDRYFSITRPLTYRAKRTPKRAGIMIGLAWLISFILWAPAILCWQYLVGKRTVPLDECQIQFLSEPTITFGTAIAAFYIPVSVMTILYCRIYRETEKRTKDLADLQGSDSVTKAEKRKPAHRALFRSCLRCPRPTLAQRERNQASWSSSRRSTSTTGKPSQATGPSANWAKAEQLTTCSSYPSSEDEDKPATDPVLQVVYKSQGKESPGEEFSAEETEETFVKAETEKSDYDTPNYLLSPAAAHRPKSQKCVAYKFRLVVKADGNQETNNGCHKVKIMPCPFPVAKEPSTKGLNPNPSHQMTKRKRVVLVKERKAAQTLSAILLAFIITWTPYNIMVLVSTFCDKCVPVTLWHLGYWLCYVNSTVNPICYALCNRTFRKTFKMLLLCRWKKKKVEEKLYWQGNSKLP

| Ki [1] [nM] | Ki [2] [nM] | Ki [3] [nM] | Ki [4] [nM] | Ki [5] [µM] | SMILES |
| --- | --- | --- | --- | --- | --- |
| 20400 | 7240 | 11 | 457 | 5.37 | CCCCCc1[nH]c2ccc3c(c2c1C(=O)OCC)CN1CCc2cc(OC)ccc2C1O3 (stereo not given) |
| 1170 | 1350 | 72.4 | 1380 | 1.12 | COc1ccc2c(c1)CCN1Cc3c(ccc4[nH]c(C)c(C(=O)OCc5ccccc5)c34)OC21 (stereo not given) |
| 871 | 1450 | 1 | 100 | 2.4 | CCCc1[nH]c2ccc3c(c2c1C(=O)OCC)CN1CCc2cc(SC)ccc2C1O3 (stereo not given) |
| 7590 | 2190 | 61.7 | 3090 | 6.17 | COc1ccc2c(c1)CCN1Cc3c(ccc4[nH]c(C)c(-c5nc(C)no5)c34)OC21 (stereo not given) |
| 2510 | 5370 | 1350 | 2040 | 1.12 | COc1ccc2c(c1)CCN1Cc3c(ccc4[nH]c(C)c(Cc5ccccc5)c34)OC21 (stereo not given) |
| 1780 | 2190 | 7.08 | 229 | 1.95 | CCOC(=O)c1c(C)[nH]c2ccc3c(c12)CN1CCc2cc(SC)ccc2C1O3 (stereo not given) |
| 2190 | 1350 | 3.98 | 91.2 | 3.09 | CCOC(=O)c1c(CC)[nH]c2ccc3c(c12)CN1CCc2cc(OC)ccc2C1O3 (stereo not given) |
| 3090 | 4570 | 14.1 | 282 | > 28.2 | CCCCCCc1[nH]c2ccc3c(c2c1C(=O)OCC)CN1CCc2cc(OC)ccc2C1O3 (stereo not given) |
| > 4370 | 2450 | 1950 | 5130 | 4.79 | CCOC(=O)c1c(C)[nH]c2ccc3c(c12)CN1CCc2cccc(Cl)c2C1O3 (stereo not given) |
| 5130 | 3240 | 363 | 2750 | 5.37 | CCOC(=O)c1c(C)[nH]c2ccc3c(c12)CN1CCc2cc(Cl)ccc2C1O3 (stereo not given) |
| 1170 | 417 | 191 | 398 | 3.63 | COC(=O)c1c(C)n(C)c2ccc3c(c12)CN1CCc2cc(OC)ccc2C1O3 (stereo not given) |
| 1510 | 708 | 3.02 | 219 | 3.09 | CCOC(=O)c1c(CC)n(C)c2ccc3c(c12)CN1CCc2cc(OC)ccc2C1O3 (stereo not given) |
| 1320 | 513 | 2 | 70.8 | 3.39 | CCCc1c(C(=O)OCC)c2c3c(ccc2n1C)OC1c2ccc(OC)cc2CCN1C3 (stereo not given) |
| 21900 | 4070 | 9770 | 15500 | 19.5 | CCN(C)C(=O)c1c(C)[nH]c2ccc3c(c12)CN1CCc2cc(OC)ccc2C1O3 (stereo not given) |
| 1320 | 2340 | 67.6 | 1020 | 2.51 | CCCCOC(=O)c1c(C)[nH]c2ccc3c(c12)CN1CCc2cc(OC)ccc2C1O3 (stereo not given) |
| 2000 | 513 | 15.1 | 912 | 3.72 | CCOC(=O)c1c(C)n(C)c2ccc3c(c12)CN1CCc2cc(OC)ccc2C1O3 (stereo not given) |
| > 21900 | > 26900 | > 12300 | 25700 | > 28.2 | CCOC(=O)c1c(C)[nH]c2ccc3c(c12)CN1CCc2cc(O)ccc2C1O3 (stereo not given) |
| 3310 | 3800 | 2 | 229 | 1.7 | CCCc1c(C(=O)OCC)c2c3c(ccc2n1C)OC1c2ccc(SC)cc2CCN1C3 (stereo not given) |
| 871 | 2190 | 3.02 | 339 | 1.48 | CCCCc1[nH]c2ccc3c(c2c1C(=O)OCC)CN1CCc2cc(SC)ccc2C1O3 (stereo not given) |
| 2040 | 1070 | 2 | 70.8 | 2.24 | CCCc1[nH]c2ccc3c(c2c1C(=O)OCC)CN1CCc2cc(OC)ccc2C1O3 (stereo not given) |
| 13200 | 339 | 1 | 151 | 11.2 | CCCCc1[nH]c2ccc3c(c2c1C(=O)OCC)CN1CCc2cc(OC)ccc2C1O3 (stereo not given) |
| 1320 | 1070 | 15.1 | 407 | 2.24 | C=CCOC(=O)c1c(C)[nH]c2ccc3c(c12)CN1CCc2cc(OC)ccc2C1O3 (stereo not given) |
| 1320 | 537 | 7.08 | 257 | 3.39 | CCOC(=O)c1c(C)[nH]c2ccc3c(c12)CN1CCc2cc(OC)ccc2C1O3 (stereo not given) |

| SMILES | Ki [1] [nM] | Ki [2] [nM] | Ki [3] [nM] | Ki [4] [nM] | Ki [5] [µM] |
| --- | --- | --- | --- | --- | --- |
| C=CCOC(=O)c1c(C)n(Cc2ccc(OC)cc2)c2ccc3c(c12)CN1CCc2cc(OC)ccc2C1O3 (stereo not given) | 200 | 240 | 72.4 | 676 | 0.501 |
| CCOC(=O)c1c(CC)n(Cc2ccccc2)c2ccc3c(c12)CN1CCc2cc(OC)ccc2C1O3 (stereo not given) | 363 | 372 | 97.7 | 50.1 | 0.479 |
| CCOC(=O)c1c(C)n(CC)c2ccc3c(c12)CN1CCc2cc(OC)ccc2C1O3 (stereo not given) | 1320 | 219 | 110 | 263 | 2.51 |
